Measured values as given in ChEMBL document CHEMBL5712904 (Cancers (Basel), 2018).
The source made the active and inactive calls. The rule behind the calls is not given here.

Experiments:
[1] = test system: OVCAR-3; experiment: […] of glycolysis in human OVCAR-3 cells ssessed as decrease in conversion of D-[5-3H(N)]-glucose to 3H2O at 0.25 mM incubated for 24 hrs by liquid scintillation counting; type: functional, cell-based
In short: (§1)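 Medium was acidified to 0.2 N HCl, and 3H2O was allowed to diffuse into water for 3 days before scintillation counting. Results are given as % glucose conversion/5 × 10^5 cells/6 h, triplicates.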

[2] = test system: SK-OV-3; experiment: Upregulation of GLUT1 in human SK-OV-3 cells at 0.25 mM after 24 hrs by immunoblotting analysis; type: functional, cell-based
[3] = test system: OVCAR-3; experiment: Upregulation of GLUT1 in human OVCAR-3 cells at 0.25 mM after 24 hrs by immunoblotting analysis; type: functional, cell-based
[4] = test system: SK-OV-3; experiment: […] of glycolysis in human SK-OV-3 cells ssessed as decrease in conversion of D-[5-3H(N)]-glucose to 3H2O at 0.25 mM incubated for 24 hrs by liquid scintillation counting; type: functional, cell-based; in short: as §1
[5] = test system: SK-OV-3; experiment: Upregulation of GLUT1 in human SKOV-3 cells at 2 mM after 24 hrs by immunoblotting analysis; type: functional, cell-based
[6] = test system: SK-OV-3; experiment: […] of glycolysis in human SK-OV-3 cells ssessed as decrease in conversion of D-[5-3H(N)]-glucose to 3H2O at 2 mM incubated for 24 hrs by liquid scintillation counting; type: functional, cell-based; in short: as §1
[7] = test system: OVCAR-3; experiment: Upregulation of GLUT1 in human OVCAR-3 cells at 2 mM after 24 hrs by immunoblotting analysis; type: functional, cell-based
[8] = test system: OVCAR-3; experiment: […] of glycolysis in human OVCAR-3 cells ssessed as decrease in conversion of D-[5-3H(N)]-glucose to 3H2O at 2 mM incubated for 24 hrs by liquid scintillation counting; type: functional, cell-based; in short: as §1
[9] = test system: OVCAR-3; experiment: […] of glycolysis in human OVCAR-3 cells ssessed as decrease in conversion of D-[5-3H(N)]-glucose to 3H2O at 50 nM incubated for 24 hrs by liquid scintillation counting; type: functional, cell-based; in short: as §1
[10] = test system: SK-OV-3; experiment: Upregulation of GLUT1 in human SK-OV-3 cells at 50 nM after 24 hrs by immunoblotting analysis; type: functional, cell-based
[11] = test system: SK-OV-3; experiment: […] of glycolysis in human SK-OV-3 cells ssessed as decrease in conversion of D-[5-3H(N)]-glucose to 3H2O at 50 nM incubated for 24 hrs by liquid scintillation counting; type: functional, cell-based; in short: as §1
[12] = test system: OVCAR-3; experiment: Upregulation of GLUT1 in human OVCAR-3 cells at 50 […] after 24 hrs by immunoblotting analysis; type: functional, cell-based
[13] = Antitumor activity against human derived High-grade serous ovarian cancer cell xenografted in NSG mouse model of OVC-PDX3 assessed as decrease in tumor volume at 4 mg/kg/day, po 30 days relative to control; type: functional, Ovarian carcinoma cell; parameters: scale not given: the % may be the effect or the level left; settings: time 30 day
In short: (§2)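 Serous ovarian carcinoma fragments of 1–2 mm3 were implanted s.c. on the right flank of 6–8-week female NSG mice and re-passaged at about 1 cm3. At an average of 100 mm3, mice were grouped 5 per group and gavaged with 4 mg/kg/day for 30 days. Caliper volume was calculated as lw2/2, with body weight monitored and endpoint xenografts weighed.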

[14] = test system: OVCAR-3; experiment: Antiproliferative activity against human OVCAR-3 cells assessed as decrease in size of colonies at 75nM after 3 weeks by crystal violet staining based assay; type: functional, cell-based
In short: (§3)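 Soft agar colony assay: wells pre-coated with 0.6% agar in complete medium, with cells overlaid in medium containing 0.3% agar. Fresh 0.3% agar medium was added every 3–5 days. Inhibitor was 75 nM for SKOV-3 and OVCAR-3. After 3 weeks, colonies were crystal violet stained and counted above 100 μm diameter (SKOV-3, A2780) or 50 μm (OVCAR-3), reported as colonies per well.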

[15] = test system: SK-OV-3; experiment: Antitumor activity against human SK-OV-3 cells xenografted in NSG mouse assessed as reduction tumor weight at 4.5 mg/kg/day, po for 4 weeks relative to control; type: functional; parameters: scale not given: the % may be the effect or the level left
In short: (§4)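 Female NSG mice aged 6–7 weeks received 4 × 10^6 SKOV-3 cells in serum-free medium s.c. on the right flank. At about 100 mm3, mice were grouped 5 per group and gavaged daily at 0, 1.5, 3 or 4.5 mg/kg for 28 days. Caliper volume was calculated as lw2/2, with body weights tracked and endpoint tumors weighed; mean ± SD.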

[16] = test system: HEY; experiment: Antiproliferative activity against human HEY cells assessed as reduction in cell viability after 72 hrs MTT assay; type: functional, cell-based
In short: (§5)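 Cells in RPMI 1640 with 10% FBS were exposed to inhibitor over a range up to 10 µM for 72 h. Viability was read by MTT staining with absorbance at 570 nm, and IC50 was obtained by curve fitting. Data are mean ± SD of triplicates, representative of 3 independent experiments.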

[17] = Antitumor activity against human derived High-grade serous ovarian cancer cell xenografted in NSG mouse model of OVC-PDX3 assessed as decrease in tumor weight at 4 mg/kg/day, po 30 days relative to control; type: functional, Ovarian carcinoma cell; parameters: scale not given: the % may be the effect or the level left; settings: time 30 day; in short: as §2
[18] = Toxicity in NSG mouse xenografted with human derived High-grade serous ovarian cancer cell model of OVC-PDX3 assessed as reduction in body weight at 4 mg/kg/day, po for 30 days relative to control; type: organism-based; settings: in vivo, 720 h, time 30 day; in short: as §2
[19] = test system: A2780; experiment: Antiproliferative activity against human A2780 cells assessed as reduction in number of cells at 75 nM after 24 to 72 hrs; type: functional, cell-based; settings: time 24-72 hrs
In short: (§6)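 For 72-h growth curves, cells in 12-well plates in RPMI 1640 with 10% FBS were grown with or without 75 nM inhibitor. Cell numbers were determined by Coulter counting after trypsinization. Data are mean ± SD of triplicates.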

[20] = test system: OVCAR-3; experiment: Antiproliferative activity against human OVCAR-3 cells assessed as reduction in number of cells at 25 to 75 nM after 24 hrs; type: functional, cell-based; settings: dose 25-75 nM
In short: (§7)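 Cells were grown in 12-well plates in RPMI 1640 with 10% FBS and treated with 0, 25, 50 or 75 nM inhibitor for 24 h. They were then trypsinized and counted with a Coulter counter. Data are mean ± SD of triplicates.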

[21] = test system: A2780; experiment: Antiproliferative activity against human A2780 cells assessed as decrease in size of colonies at 75nM after 3 weeks by crystal violet staining based assay; type: functional, cell-based; in short: as §3
[22] = test system: SK-OV-3; experiment: Antiproliferative activity against human SK-OV-3 cells assessed as decrease in number of colonies at 75nM after 3 weeks by crystal violet staining based assay; type: functional, cell-based; in short: as §3
[23] = test system: SK-OV-3; experiment: Antiproliferative activity against human SK-OV-3 cells assessed as decrease in size colonies at 75nM after 3 weeks by crystal violet staining based assay; type: functional, cell-based; in short: as §3
[24] = test system: SK-OV-3; experiment: Antiproliferative activity against human SK-OV-3 cells assessed as reduction in cell viability after 72 hrs MTT assay; type: functional, cell-based; settings: SK-OV-3, 72 h; in short: as §5
[25] = test system: OVCAR-3; experiment: Antiproliferative activity against human OVCAR-3 cells assessed as reduction in number of cells at 75 nM after 24 to 72 hrs; type: functional, cell-based; settings: time 24-72 hrs; in short: as §6
[26] = test system: OVCAR-3; experiment: Antiproliferative activity against human OVCAR-3 cells assessed as reduction in cell viability after 72 hrs by MTT assay; type: functional, cell-based; settings: OVCAR-3, 72 h; in short: as §5
[27] = Toxicity in NSG mouse xenografted with SK-OV-3 cells assessed as reduction in body weight at 4.5 mg/kg/day, po for 4 weeks relative to control; type: organism-based; parameters: scale not given: the % may be the effect or the level left; settings: in vivo, 672 h; in short: as §4
[28] = test system: HEY; experiment: Antiproliferative activity against human HEY cells assessed as reduction in number of cells at 75 nM after 24 to 72 hrs; type: functional, cell-based; settings: time 24-72 hrs; in short: as §6
[29] = test system: SK-OV-3; experiment: Antiproliferative activity against human SK-OV-3 cells assessed as reduction in number of cells at 25 to 75 nM after 24 hrs; type: functional, cell-based; settings: dose 25-75 nM; in short: as §7
[30] = Antitumor activity against human derived High-grade serous ovarian cancer cell xenografted in NSG mouse model of OVC-PDX2 assessed as decrease in tumor volume at 4 mg/kg/day, po 30 days relative to control; type: functional, Ovarian carcinoma cell; parameters: scale not given: the % may be the effect or the level left; settings: time 30 day; in short: as §2
[31] = test system: HEY; experiment: Antiproliferative activity against human HEY cells assessed as decrease in size of colonies at 75nM after 3 weeks by crystal violet staining based assay; type: functional, cell-based
[32] = Toxicity in NSG mouse xenografted with human derived High-grade serous ovarian cancer cell model of OVC-PDX2 assessed as reduction in body weight at 4 mg/kg/day, po for 30 days relative to control; type: organism-based; settings: in vivo, 720 h, time 30 day; in short: as §2
[33] = test system: A2780; experiment: Antiproliferative activity against human A2780 cells assessed as reduction in cell viability up to 2 uM after 72 hrs by MTT assay; type: functional, cell-based; in short: as §5
[34] = test system: OVCAR-3; experiment: Antiproliferative activity against human OVCAR-3 cells assessed as decrease in number of colonies at 75nM after 3 weeks by crystal violet staining based assay; type: functional, cell-based; in short: as §3
[35] = test system: HEY; experiment: Antiproliferative activity against human HEY cells assessed as decrease in number of colonies at 75nM after 3 weeks by crystal violet staining based assay; type: functional, cell-based
[36] = test system: SK-OV-3; experiment: Antitumor activity against human SK-OV-3 cells xenografted in NSG mouse assessed as reduction tumor volume at 4.5 mg/kg/day, po for 4 weeks relative to control; type: functional; parameters: scale not given: the % may be the effect or the level left; in short: as §4
[37] = test system: A2780; experiment: Antiproliferative activity against human A2780 cells assessed as decrease in number of colonies at 75nM after 3 weeks by crystal violet staining based assay; type: functional, cell-based; in short: as §3
[38] = Antitumor activity against human derived High-grade serous ovarian cancer cell xenografted in NSG mouse model of OVC-PDX2 assessed as decrease in tumor weight at 4 mg/kg/day, po 30 days relative to control; type: functional, Ovarian carcinoma cell; parameters: scale not given: the % may be the effect or the level left; settings: time 30 day; in short: as §2
[39] = test system: SK-OV-3; experiment: Antiproliferative activity against human SK-OV-3 cells assessed as reduction in number of cells at 75 nM after 24 to 72 hrs; type: functional, cell-based; settings: time 24-72 hrs; in short: as §6

CCOC(=O)[C@@]1(CCCCCCOc2ccc(Cl)cc2)CO1
Activity [1]: Active | Activity [2]: Active | Activity [3]: Active | Activity [4]: Active

CN(C)C(=N)NC(=N)N
Activity [5]: Active | Activity [6]: Active | Activity [7]: Active | Activity [8]: Active

COc1ccc([C@@H](O)[C@@H](C)Oc2ccc([C@H]3O[C@H](c4ccc(O[C@H](C)[C@H](O)c5ccc6c(c5)OCO6)c(OC)c4)[C@H](C)[C@H]3C)cc2OC)cc1OC
Activity [9]: Active | Activity [10]: Active | Activity [11]: Active | Activity [12]: Active

Cc1c(NC(=O)c2cc(C(N)=O)nc3cc(F)ccc23)c(C(F)(F)F)nn1Cc1ccc(C#N)cc1 [BAY-876]
Activity [13]: >60% | Activity [14]: Active | Activity [15]: 66% | IC50 [16]: 1000 nM | Activity [17]: 71% | Activity [18]: Non-Toxic | Activity [19]: inactive | Activity [20]: Dose-Dependent Effect | Activity [21]: inactive | Activity [22]: Active | Activity [23]: Active | IC50 [24]: 188 nM | Activity [25]: Active | IC50 [26]: 60 nM | Activity [27]: 18% | Activity [28]: Active | Activity [29]: Dose-Dependent Effect | Activity [30]: >60% | Activity [31]: Active | Activity [32]: Non-Toxic | Activity [33]: inactive | Activity [34]: Active | Activity [35]: Active | Activity [36]: 68% | Activity [37]: inactive | Activity [38]: 50% | Activity [39]: Active
